pIC50: −log10 of the molar value. Calls of active or inactive are those of the source. No cut-off for these calls is given here.
How the values were obtained:
[1] = system: A2780; assay: Antiproliferative activity against cisplatin-sensitive human A2780 cells measured after 96 hrs by MTT assay; assay type: functional, cell-based; conditions: for pIC50: A2780, 96 h
In short: (§1)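 Cells kept in DMEM or RPMI 1640 with 10% FBS and 5% penicillin-streptomycin at 37 °C, 5% CO2, seeded at 1 x 10⁴ cells/mL and left 24 h to adhere. Compounds or vehicle added over a concentration range for 96 h, then MTT 4 h; formazan dissolved in DMSO, absorbance read at 540 nm relative to control. IC50 given as mean ± SD of three independent experiments in duplicate.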

[2] = (§2) Antiproliferative activity against cisplatin-resistant human A2780/CP70 cells measured after 96 hrs by MTT assay; assay type: functional; conditions: A2780/CP70, 96 h; in short: as §1
[3] = system: ARPE-19; assay: Cytotoxicity against human ARPE19 cells measured after 96 hrs by MTT assay; assay type: cell-based; conditions: ARPE-19, 96 h; in short: as §1
[4] = Selectivity index, ratio of IC50 for human ARPE19 cells to IC50 for cisplatin-sensitive human A2780 cells; assay type: toxicity; conditions: ARPE19 cells versus cisplatin-sensitive A2780 cells, read-out: Ratio IC50
[5] = Selectivity index, ratio of IC50 for human ARPE19 cells to IC50 for cisplatin-resistant human A2780/CP70 cells; assay type: toxicity; conditions: ARPE19 cells versus cisplatin-resistant A2780/CP70 cells, read-out: Ratio IC50
[6] = species on record: Homo sapiens; assay: as §2; assay type: functional; in short: as §1

**Q.** With `CC1=C(CO)C(=O)O[C@@H]([C@@H](C)[C@H]2CC[C@H]3[C@@H]4C[C@H]5O[C@]56C(=O)C=CC(=O)[C@]6(C)[C@H]4CC[C@]23C)C1` as the molecule, how does the pIC50 [1] read?
**A.** The pIC50 was 8.14.

**Q.** And the pIC50 [2]?
**A.** The pIC50 was greater than 9.00.

**Q.** What about the pIC50 [3] of the same molecule?
**A.** The pIC50 was 7.49.

**Q.** What about the selectivity ratio [4] of the same molecule?
**A.** Its selectivity ratio is 4.3.

**Q.** And the selectivity ratio [5]?
**A.** Its selectivity ratio is greater than 32.

**Q.** What does the source list for `CC1=C(CO[Si](C)(C)C(C)C)C(=O)O[C@@H]([C@@H](C)[C@H]2CC[C@H]3[C@@H]4C[C@H]5O[C@]56C(=O)C=CC(=O)[C@]6(C)[C@H]4CC[C@]23C)C1`?
**A.** pIC50 [1]: 7.37; pIC50 [2]: 7.47; pIC50 [3]: 5.67; selectivity ratio [4]: 49.8; selectivity ratio [5]: 62.9

**Q.** With `CCC[Si](CCC)(CCC)OCC1=C(C)C[C@H]([C@@H](C)[C@H]2CC[C@H]3[C@@H]4C[C@H]5O[C@]56C(=O)C=CC(=O)[C@]6(C)[C@H]4CC[C@]23C)OC1=O` as the molecule, how does the pIC50 [1] read?
**A.** The pIC50 was 7.16.

**Q.** What about the pIC50 [2] of the same molecule?
**A.** The pIC50 was 7.68.

**Q.** What about the pIC50 [3] of the same molecule?
**A.** Its pIC50 is 5.76.

**Q.** And the selectivity ratio [4]?
**A.** Its selectivity ratio is 25.2.

**Q.** And the selectivity ratio [5]?
**A.** The selectivity ratio was 82.9.

**Q.** With `CC1=C(CO[Si](C)(C)c2ccccc2)C(=O)O[C@@H]([C@@H](C)[C@H]2CC[C@H]3[C@@H]4C[C@H]5O[C@]56[C@@H](O[Si](C)(C)c5ccccc5)C=CC(=O)[C@]6(C)[C@H]4CC[C@]23C)C1` as the molecule, how does the pIC50 [1] read?
**A.** The pIC50 was 8.54.

**Q.** What about the pIC50 [2] of the same molecule?
**A.** Its pIC50 is 7.54.

**Q.** And the pIC50 [3]?
**A.** The pIC50 was 6.51.

**Q.** What about the selectivity ratio [4] of the same molecule?
**A.** Its selectivity ratio is 107.

**Q.** What about the selectivity ratio [5] of the same molecule?
**A.** The selectivity ratio was 10.7.

**Q.** Which results are given for `CCC[Si](CCC)(CCC)OCC1=C(C)C[C@H]([C@@H](C)[C@H]2CC[C@H]3[C@@H]4C[C@H]5O[C@]56[C@@H](O[Si](CCC)(CCC)CCC)C=CC(=O)[C@]6(C)[C@H]4CC[C@]23C)OC1=O`?
**A.** Activity [1]: inactive; Activity [6]: inactive

**Q.** With `C=C[Si](C)(C)OCC1=C(C)C[C@H]([C@@H](C)[C@H]2CC[C@H]3[C@@H]4C[C@H]5O[C@]56[C@@H](O)C=CC(=O)[C@]6(C)[C@H]4CC[C@]23C)OC1=O` as the molecule, how does the pIC50 [1] read?
**A.** The pIC50 was 7.57.

**Q.** And the pIC50 [2]?
**A.** Its pIC50 is 7.51.

**Q.** What about the pIC50 [3] of the same molecule?
**A.** The pIC50 was 7.07.

**Q.** And the selectivity ratio [4]?
**A.** Its selectivity ratio is 3.2.

**Q.** What about the selectivity ratio [5] of the same molecule?
**A.** The selectivity ratio was 2.8.

**Q.** With `CC1=C(CO[Si](C)(c2ccccc2)c2ccccc2)C(=O)O[C@@H]([C@@H](C)[C@H]2CC[C@H]3[C@@H]4C[C@H]5O[C@]56C(=O)C=CC(=O)[C@]6(C)[C@H]4CC[C@]23C)C1` as the molecule, how does the pIC50 [1] read?
**A.** The pIC50 was 7.46.

**Q.** And the pIC50 [2]?
**A.** The pIC50 was less than 7.00.

**Q.** And the pIC50 [3]?
**A.** Its pIC50 is 5.69.

**Q.** What about the selectivity ratio [4] of the same molecule?
**A.** Its selectivity ratio is 58.6.

**Q.** For `CC1=C(CO[Si](C)(c2ccccc2)c2ccccc2)C(=O)O[C@@H]([C@@H](C)[C@H]2CC[C@H]3[C@@H]4C[C@H]5O[C@]56C(O[Si](C)(c5ccccc5)c5ccccc5)C=CC(=O)[C@]6(C)[C@H]4CC[C@]23C)C1` (stereo partly specified), which Activity [6] is on record?
**A.** The Activity was “inactive”.

**Q.** With `CC1=C(CO)C(=O)O[C@@H]([C@@H](C)[C@H]2CC[C@H]3[C@@H]4C[C@H]5O[C@]56[C@@H](O[Si](C)(C)C(C)C)C=CC(=O)[C@]6(C)[C@H]4CC[C@]23C)C1` as the molecule, how does the pIC50 [1] read?
**A.** The pIC50 was 7.47.

**Q.** And the pIC50 [2]?
**A.** The pIC50 was 7.64.

**Q.** And the pIC50 [3]?
**A.** Its pIC50 is 6.51.

**Q.** What about the selectivity ratio [4] of the same molecule?
**A.** The selectivity ratio was 9.1.

**Q.** What about the selectivity ratio [5] of the same molecule?
**A.** The selectivity ratio was 13.5.

**Q.** With `CC[Si](CC)(CC)OCC1=C(C)C[C@H]([C@@H](C)[C@H]2CC[C@H]3[C@@H]4C[C@H]5O[C@]56[C@@H](O)C=CC(=O)[C@]6(C)[C@H]4CC[C@]23C)OC1=O` as the molecule, how does the pIC50 [1] read?
**A.** Its pIC50 is less than 7.00.

**Q.** What about the pIC50 [2] of the same molecule?
**A.** Its pIC50 is 7.89.

**Q.** And the pIC50 [3]?
**A.** Its pIC50 is 7.52.

**Q.** What about the selectivity ratio [5] of the same molecule?
**A.** The selectivity ratio was 2.3.

**Q.** What does the source list for `CCCCCCCC[Si](C)(C)OCC1=C(C)C[C@H]([C@@H](C)[C@H]2CC[C@H]3[C@@H]4C[C@H]5O[C@]56[C@@H](O)C=CC(=O)[C@]6(C)[C@H]4CC[C@]23C)OC1=O`?
**A.** pIC50 [1]: 8.00; pIC50 [2]: 7.48; pIC50 [3]: 7.49; selectivity ratio [4]: 3.2; selectivity ratio [5]: 1

**Q.** What does the source list for `CC1=C(CO[Si](C)(C)C)C(=O)O[C@@H]([C@@H](C)[C@H]2CC[C@H]3[C@@H]4C[C@H]5O[C@]56C(=O)C=CC(=O)[C@]6(C)[C@H]4CC[C@]23C)C1`?
**A.** pIC50 [1]: 7.39; pIC50 [2]: 7.16; pIC50 [3]: 6.09; selectivity ratio [4]: 20; selectivity ratio [5]: 11.9

**Q.** With `CC1=C(CO[Si](C(C)C)(C(C)C)C(C)C)C(=O)O[C@@H]([C@@H](C)[C@H]2CC[C@H]3[C@@H]4C[C@H]5O[C@]56[C@@H](O)C=CC(=O)[C@]6(C)[C@H]4CC[C@]23C)C1` as the molecule, how does the pIC50 [1] read?
**A.** The pIC50 was 7.52.

**Q.** And the pIC50 [2]?
**A.** Its pIC50 is 7.21.

**Q.** What about the pIC50 [3] of the same molecule?
**A.** Its pIC50 is 7.21.

**Q.** And the selectivity ratio [4]?
**A.** The selectivity ratio was 2.1.

**Q.** What about the selectivity ratio [5] of the same molecule?
**A.** Its selectivity ratio is 1.
